Active and inactive are the calls of the source. The rule behind the calls is not given here.
Tests used:
B16-F10 [1] = experiment: Induction of cell cycle arrest in mouse B16F10 cells assessed as cell accumulation at G1 phase at 12.5 uM incubated for 48 hrs by propidium iodide staining-based flow cytometric analysis (reference value: 59.73%); assay type: functional
B16-F10 [2] = experiment: Induction of apoptosis in mouse B16F10 cells assessed as late apoptosis cells at 12.5 uM incubated for 48 hrs by Annexin-V-FITC/propidium iodide staining-based flow cytometric analysis (reference value: 2.88%); assay type: functional
Procedure, shortened: (§1)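 F10 cells were exposed to 0, 3.125, 6.25, 12.5 or 25 µM for 48 h. Cells were stained with Annexin V/PI and read by flow cytometry. Data are mean ± SD of three independent experiments.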

B16-F10 [3] = experiment: Induction of apoptosis in mouse B16F10 cells assessed as necrosis cells at 12.5 uM incubated for 48 hrs by Annexin-V-FITC/propidium iodide staining-based flow cytometric analysis (reference value: 0.186%); assay type: functional; procedure, shortened: as §1
B16-F10 [4] = experiment: Induction of apoptosis in mouse B16F10 cells assessed as necrosis cells at 25 uM incubated for 48 hrs in presence of apoptosis inhibitor z-VAD-fmk by Annexin-V-FITC/propidium iodide staining-based flow cytometric analysis (reference value: 0.558%); assay type: functional
B16-F10 [5] = experiment: Induction of cell cycle arrest in mouse B16F10 cells assessed as cell accumulation at G2 phase at 12.5 uM incubated for 48 hrs by propidium iodide staining-based flow cytometric analysis (reference value: 22.43%); assay type: functional
B16-F10 [6] = experiment: Induction of apoptosis in mouse B16F10 cells assessed as late apoptosis cells at 12.5 uM incubated for 48 hrs in presence of apoptosis inhibitor z-VAD-fmk by Annexin-V-FITC/propidium iodide staining-based flow cytometric analysis (reference value: 3.13%); assay type: functional
B16-F10 [7] = experiment: Induction of apoptosis in mouse B16F10 cells assessed as viable cells at 6.25 uM incubated for 48 hrs by Annexin-V-FITC/propidium iodide staining-based flow cytometric analysis (reference value: 94%); assay type: functional; conditions: B16-F10, 48 h, read-out: Activity; procedure, shortened: as §1
B16-F10 [8] = experiment: Inhibition of LPS-induced PGE2 production in mouse B16F10 cells at 6.25 uM incubated for 24 hrs by enzyme immunoassay; assay type: functional, cell-based
Procedure, shortened: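 F10 cells treated for 24 h alongside LPS (1 µg/ml), test agent at 6.25 µM. Supernatant collected by centrifugation and PGE2 measured with a PGE2 enzyme immunoassay (ELISA) kit. Mean ± SD of three independent experiments.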

B16-F10 [9] = experiment: Induction of apoptosis in mouse B16F10 cells assessed as late apoptosis cells at 3.125 uM incubated for 48 hrs in presence of apoptosis inhibitor z-VAD-fmk by Annexin-V-FITC/propidium iodide staining-based flow cytometric analysis (reference value: 3.13%); assay type: functional
B16-F10 [10] = experiment: Induction of cell cycle arrest in mouse B16F10 cells assessed as cell accumulation at G1 phase at 3.125 uM incubated for 48 hrs by propidium iodide staining-based flow cytometric analysis (reference value: 59.73%); assay type: functional
A549 = experiment: Antiproliferative activity against human A549 cells incubated for 48 hrs by MTT assay; assay type: functional, cell-based; conditions: A549, 48 h
Procedure, shortened: (§2)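 MTT assay on F10 (murine melanoma), HeLa, A549, MCF-7 and 293T (human renal epithelium) cells. IC50 given as mean ± SD of three independent experiments.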

B16-F10 [11] = experiment: Induction of cell cycle arrest in mouse B16F10 cells assessed as cell accumulation at G2 phase at 25 uM incubated for 48 hrs by propidium iodide staining-based flow cytometric analysis (reference value: 22.43%); assay type: functional
B16-F10 [12] = experiment: Induction of apoptosis in mouse B16F10 cells assessed as early apoptosis cells at 6.25 uM incubated for 48 hrs by Annexin-V-FITC/propidium iodide staining-based flow cytometric analysis (reference value: 2.93%); assay type: functional; procedure, shortened: as §1
B16-F10 [13] = experiment: Induction of apoptosis in mouse B16F10 cells assessed as necrosis cells at 3.125 uM incubated for 48 hrs in presence of apoptosis inhibitor z-VAD-fmk by Annexin-V-FITC/propidium iodide staining-based flow cytometric analysis (reference value: 0.558%); assay type: functional
B16-F10 [14] = experiment: Induction of apoptosis in mouse B16F10 cells assessed as necrosis cells at 6.25 uM incubated for 48 hrs by Annexin-V-FITC/propidium iodide staining-based flow cytometric analysis (reference value: 0.186%); assay type: functional; procedure, shortened: as §1
B16-F10 [15] = experiment: Induction of cell cycle arrest in mouse B16F10 cells assessed as cell accumulation at G2 phase at 3.125 uM incubated for 48 hrs by propidium iodide staining-based flow cytometric analysis (reference value: 22.43%); assay type: functional
B16-F10 [16] = experiment: Antitumor activity against mouse B16F10 cells implanted in nude mouse assessed as decrease in tumor weight at 20 mg/kg, ip administered once per 2 days for 14 days by caliper method relative to control; assay type: functional, organism-based
Procedure, shortened: (§3)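 Nude mice were given 5×10^6 F10 cells subcutaneously in the right flank. At about 100 mm3, 24 mice were randomized into four groups of vehicle or compound. Dosing was intraperitoneal every two days for two weeks. Tumor volume was recorded every other day. Tumors were excised and weighed after the last treatment, and body weight was monitored.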

B16-F10 [17] = experiment: Induction of apoptosis in mouse B16F10 cells incubated for 48 hrs by Annexin-V-FITC/propidium iodide staining-based flow cytometric analysis; assay type: functional, cell-based; procedure, shortened: as §1
B16-F10 [18] = experiment: Induction of apoptosis in mouse B16F10 cells assessed as late apoptosis cells at 3.125 uM incubated for 48 hrs by Annexin-V-FITC/propidium iodide staining-based flow cytometric analysis (reference value: 2.88%); assay type: functional; procedure, shortened: as §1
B16-F10 [19] = experiment: Induction of apoptosis in mouse B16F10 cells assessed as necrosis cells at 6.25 uM incubated for 48 hrs in presence of apoptosis inhibitor z-VAD-fmk by Annexin-V-FITC/propidium iodide staining-based flow cytometric analysis (reference value: 0.558%); assay type: functional
B16-F10 [20] = experiment: Antitumor activity against mouse B16F10 cells implanted in nude mouse assessed as tumor weight at 40 mg/kg, ip administered once per 2 days for 14 days by caliper method (reference value: 1.24g); assay type: functional; procedure, shortened: as §3
B16-F10 [21] = experiment: Induction of cell cycle arrest in mouse B16F10 cells assessed as cell accumulation at G1 phase at 6.25 uM incubated for 48 hrs by propidium iodide staining-based flow cytometric analysis (reference value: 59.73%); assay type: functional
B16-F10 [22] = experiment: Induction of apoptosis in mouse B16F10 cells assessed as early apoptosis cells at 25 uM incubated for 48 hrs in presence of apoptosis inhibitor z-VAD-fmk by Annexin-V-FITC/propidium iodide staining-based flow cytometric analysis (reference value: 3.83%); assay type: functional
HEK-293T = experiment: Antiproliferative activity against human 293T cells incubated for 48 hrs by MTT assay; assay type: cell-based; procedure, shortened: as §2
B16-F10 [23] = experiment: Induction of apoptosis in mouse B16F10 cells assessed as late apoptosis cells at 25 uM incubated for 48 hrs in presence of apoptosis inhibitor z-VAD-fmk by Annexin-V-FITC/propidium iodide staining-based flow cytometric analysis (reference value: 3.13%); assay type: functional
B16-F10 [24] = experiment: Induction of apoptosis in mouse B16F10 cells assessed as late apoptosis cells at 6.25 uM incubated for 48 hrs in presence of apoptosis inhibitor z-VAD-fmk by Annexin-V-FITC/propidium iodide staining-based flow cytometric analysis (reference value: 3.13%); assay type: functional
[25] = Metabolic stability in mouse B16F10 cells implanted in nude mouse plasma assessed as peak time at 40 mg/kg, ip measured after 24 to 48 hrs by HPLC analysis; assay type: ADME, organism-based; conditions: in vivo
Procedure, shortened: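 Tumor-bearing nude mice dosed intraperitoneally. Blood was taken from the eye 24 h later and centrifuged to plasma. The plasma was extracted with ethyl acetate and analysed by HPLC for compound peak retention time.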

NS(=O)(=O)c1ccc(-n2nc(C(=O)NCCCN3CCOCC3)cc2-c2ccc(C(F)(F)F)cc2)cc1
Activity (B16-F10 [1]): 49.08%
Activity (B16-F10 [2]): 5.09%
Activity (B16-F10 [3]): 0.685%
Activity (B16-F10 [4]): 0.845%
Activity (B16-F10 [5]): 30.41%
Activity (B16-F10 [6]): 9.78%
viability at 6.25 µM (B16-F10 [7]): 77.2%
inhibition (B16-F10 [8]): Active
Activity (B16-F10 [9]): 4.52%
Activity (B16-F10 [10]): 55.36%
IC50 (A549): 11 µM
Activity (B16-F10 [11]): 33.6%
Activity (B16-F10 [12]): 14.5%
Activity (B16-F10 [13]): 0.23%
Activity (B16-F10 [14]): 0.366%
Activity (B16-F10 [15]): 28.69%
Activity (B16-F10 [16]): Active
Activity (B16-F10 [17]): Dose-dependent effect
Activity (B16-F10 [18]): 4.9%
Activity (B16-F10 [19]): 0.155%
Activity (B16-F10 [20]): 0.48 g
Activity (B16-F10 [21]): 50.07%
Activity (B16-F10 [22]): 11.3%
IC50 (HEK-293T): 194 µM
Activity (B16-F10 [23]): 9.1%
Activity (B16-F10 [24]): 5.34%
Retention_time [25]: 39.95 min
